Columns and labels:
MCF7 = assay: Antiproliferative activity against estrogen receptor-positive in human MCF7 cells; format: functional, cell-based
Method in brief: (§1)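 IC50 values for growth inhibition are reported as means ± standard deviations from at least two separate experiments, each run in triplicate.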

SK-BR-3 = assay: Antiproliferative activity against estrogen receptor-negative Her2 overexpressing in human SKBR3 cells; format: functional, cell-based; method in brief: as §1
[1] = biological target: Heat shock protein HSP 90-beta (Homo sapiens) (UniProt P08238); assay: Inhibition of HSP90 in human MCF7 cells assessed as degradation of Raf1 protein after 24 hrs by Western blot analysis; format: cell-based
Method in brief: (§2)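 MCF-7 breast cancer cells were exposed to a range of test concentrations (μM) for 24 h, then lysed. Lysates were immunoblotted for the Hsp90-dependent clients Raf-1 and Akt, and also for Hsp90 itself. Actin served as the non-Hsp90-dependent reference protein.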

[2] = biological target: Heat shock protein HSP 90-beta (Homo sapiens) (UniProt P08238); assay: Inhibition of HSP90 in human MCF7 cells assessed as degradation of Akt protein after 24 hrs by Western blot analysis; format: cell-based; method in brief: as §2

Sequence of Heat shock protein HSP 90-beta (Homo sapiens) (P08238 whole entry): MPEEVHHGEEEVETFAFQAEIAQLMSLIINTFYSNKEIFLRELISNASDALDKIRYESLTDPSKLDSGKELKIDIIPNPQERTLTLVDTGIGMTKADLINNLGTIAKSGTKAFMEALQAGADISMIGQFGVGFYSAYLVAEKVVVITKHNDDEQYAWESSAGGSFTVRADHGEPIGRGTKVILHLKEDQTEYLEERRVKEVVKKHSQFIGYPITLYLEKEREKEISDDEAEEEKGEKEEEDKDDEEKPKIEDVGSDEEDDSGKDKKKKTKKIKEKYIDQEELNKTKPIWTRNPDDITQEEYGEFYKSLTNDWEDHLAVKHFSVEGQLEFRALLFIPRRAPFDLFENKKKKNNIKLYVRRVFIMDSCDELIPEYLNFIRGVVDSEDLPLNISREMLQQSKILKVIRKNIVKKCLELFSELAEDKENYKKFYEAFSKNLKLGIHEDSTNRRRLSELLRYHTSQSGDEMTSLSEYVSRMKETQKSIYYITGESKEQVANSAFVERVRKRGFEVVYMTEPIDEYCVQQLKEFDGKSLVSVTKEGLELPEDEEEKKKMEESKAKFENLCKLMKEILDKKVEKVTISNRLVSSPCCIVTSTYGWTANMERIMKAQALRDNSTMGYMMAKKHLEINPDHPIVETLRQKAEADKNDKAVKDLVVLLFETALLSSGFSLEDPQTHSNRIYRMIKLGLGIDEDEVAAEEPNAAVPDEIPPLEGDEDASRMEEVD

| Structure (SMILES) | IC50 (MCF7) | IC50 (SK-BR-3) | inhibition [1] | inhibition [2] |
| --- | --- | --- | --- | --- |
| CN1CCC(Oc2ccc3cc(-c4ccc(C(C)(C)C)cc4)c(=O)oc3c2)CC1 | 2.36 µM | 4.42 µM |  |  |
| COc1ccc(-c2cc3ccc(OC4CCN(C)CC4)c(C)c3oc2=O)cc1 | 1.97 µM | 5.52 µM |  |  |
| Cc1c(OC2CCN(C)CC2)ccc2cc(-c3ccc4c(c3)OCO4)c(=O)oc12 | 3.71 µM | 5.21 µM |  |  |
| Cc1c(OC2CCN(C)CC2)ccc2cc(-c3ccc(F)cc3)c(=O)oc12 | 3.83 µM | 7.38 µM |  |  |
| CN1CCC(Oc2ccc3cc(-c4ccc(Cl)cc4)c(=O)oc3c2)CC1 | 3.89 µM | 8.24 µM |  |  |
| CN1CCC(Oc2ccc3cc(-c4ccc(OC(F)(F)F)cc4)c(=O)oc3c2)CC1 | 4.12 µM | 5.78 µM |  |  |
| CN1CCC(Oc2ccc3cc(-c4ccc5c(c4)OCO5)c(=O)oc3c2)CC1 | 8.79 µM | 14.8 µM |  |  |
| CN1CCC(Oc2ccc3cc(-c4cc5ccccc5o4)c(=O)oc3c2)CC1 | 4.93 µM | 5.84 µM |  |  |
| CN1CCC(Oc2ccc3cc(-c4cccc(C(F)(F)F)c4)c(=O)oc3c2)CC1 | 4.64 µM | 9.21 µM |  |  |
| CN1CCC(Oc2ccc3cc(-c4cc5ccccc5s4)c(=O)oc3c2)CC1 | 0.81 µM | 0.98 µM | Dose-dependent effect | Dose-dependent effect |
| CN1CCC(Oc2ccc3cc(-c4ccc(Oc5ccccc5)cc4)c(=O)oc3c2)CC1 | 1.45 µM | 4.43 µM |  |  |
| Cc1ccc(-c2cc3ccc(OC4CCN(C)CC4)cc3oc2=O)cc1 | 8.6 µM | 11.2 µM |  |  |
| CN1CCC(Oc2ccc3cc(-c4ccccc4Cl)c(=O)oc3c2)CC1 | 10.6 µM | 25.4 µM |  |  |
| CN1CCC(Oc2ccc3cc(-c4cccc(C#N)c4)c(=O)oc3c2)CC1 | 8.42 µM | 10.6 µM |  |  |
| CN1CCC(Oc2ccc3cc(-c4ccc(F)cc4)c(=O)oc3c2)CC1 | 10.5 µM | 43.9 µM |  |  |
| COc1ccc(-c2cc3ccc(OC4CCN(C)CC4)cc3oc2=O)cc1 | 16.9 µM | 29.9 µM |  |  |
| Cc1c(OC2CCN(C)CC2)ccc2cc(-c3ccc(OC(F)(F)F)cc3)c(=O)oc12 | 1.65 µM | 4.51 µM |  |  |
| Cc1c(OC2CCN(C)CC2)ccc2cc(-c3ccc(Cl)cc3)c(=O)oc12 | 1.24 µM | 4.94 µM |  |  |
| CN1CCC(Oc2ccc3cc(-c4cccc(F)c4)c(=O)oc3c2)CC1 | 7.67 µM | 24.9 µM |  |  |
| CN1CCC(Oc2ccc3cc(-c4ccccc4-c4ccccc4)c(=O)oc3c2)CC1 | 15.6 µM | 15.6 µM |  |  |
| CN1CCC(Oc2ccc3cc(-c4ccc(-c5ccccc5)cc4)c(=O)oc3c2)CC1 | 3.08 µM | 3.33 µM |  |  |
| Cc1c(OC2CCN(C)CC2)ccc2cc(-c3ccccc3)c(=O)oc12 | 7.72 µM | 14.3 µM |  |  |
| CN1CCC(Oc2ccc3cc(-c4ccccc4)c(=O)oc3c2)CC1 | 29 µM | 38.4 µM |  |  |
| CN1CCC(Oc2ccc3cc(-c4cccc(Cl)c4)c(=O)oc3c2)CC1 | 5.79 µM | 9.46 µM |  |  |
